CYP2C9 act = activators of human CYP2C9. P11712. actives 1.4% (n = 96,000). recombinant CYP2C9, luciferin-H conversion, luminescence; hits give high values; factor 1 = untreated enzyme, 0 = blocked. activation factor at 5 µM;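 active = activation factor of 2 or more for CYP2C9 at a 5 µM dose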;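 also: 0 = sulfaphenazole-blocked wells and 1 = vehicle-only wells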
CYP2C9 inh = blocks human cytochrome P450 2C9; inhibition, % at 5 µM; P11712; CYP2C9 Supersomes, luciferin-H conversion, luminescence; actives 20% (n = 96,000);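 active = blocking of liver enzyme CYP2C9 beyond about 50% at 5 µM, limit read from the data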
Cav3 T inh = inhibitors of human Cav3.2 T-type calcium channel. O95180. Cav3.2-expressing cells, Fluo-4 calcium fluorescence FDSS; hits give low values. B-score at 10 µM. actives 4% (n = 100,000). AID 449739;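 active = single-dose well whose peak fluorescence ratio is a statistical outlier from its plate by either plate-standardised score or position-corrected B-score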
Rev-RRE block = disrupts HIV-1 Rev binding to RRE RNA. P05866. Rev peptide-RRE RNA binding, FRET. inhibition, % at 8 µM. actives 0.79% (n = 97,000);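 active = inhibition above the screen-wide mean plus 3 SD, cut at about 35% in these data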;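 also: 0% = median DMSO wells and 100% = median Neomycin B control wells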
Target sequence (P05866 whole entry, looked up): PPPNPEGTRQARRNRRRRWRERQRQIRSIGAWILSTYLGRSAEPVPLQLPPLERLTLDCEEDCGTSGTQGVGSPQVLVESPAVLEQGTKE
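Assay system: Rev peptide and RRE RNA, both fluorescently labelled; times: 5 min preincubation and 15 min binding, 25 °C; detection: FRET, ex 480 nm, em 540 and 671 nm; read-out basis: % inhibition from 671/540 nm acceptor-to-donor ratio, scaled between controls; benchmarks: DMSO low control, neomycin B high control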
CYP2C19 inhib = inhibitors of human CYP2C19 | P33261 | CYP2C19 Supersomes, luciferin-H EGE luminescence, 30 min | inhibition, % at 5 µM | actives 21% (n = 96,000);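 active = CYP2C19 inhibition above a set limit at 5 µM in the primary screen, cut at about 50% in these data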;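 also: plate controls were negative control wells for no effect and 2.5 mM tranylcypromine positive control for full effect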
Target sequence (P33261 whole entry, looked up): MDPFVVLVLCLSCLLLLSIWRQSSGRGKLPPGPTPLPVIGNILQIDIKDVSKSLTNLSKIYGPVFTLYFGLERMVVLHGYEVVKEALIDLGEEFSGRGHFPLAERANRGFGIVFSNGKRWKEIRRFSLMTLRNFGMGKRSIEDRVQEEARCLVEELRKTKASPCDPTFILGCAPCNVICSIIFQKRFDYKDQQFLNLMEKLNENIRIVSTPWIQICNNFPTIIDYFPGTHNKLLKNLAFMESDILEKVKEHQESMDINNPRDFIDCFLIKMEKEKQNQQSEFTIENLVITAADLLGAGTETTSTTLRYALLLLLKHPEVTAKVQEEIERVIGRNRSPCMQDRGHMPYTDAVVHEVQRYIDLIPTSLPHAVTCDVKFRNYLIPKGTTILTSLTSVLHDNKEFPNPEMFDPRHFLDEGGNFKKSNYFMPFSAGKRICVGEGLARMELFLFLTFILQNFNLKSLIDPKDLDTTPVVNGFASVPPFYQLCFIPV
CYP2C19 activ = activators of human cytochrome P450 2C19; activation factor at 5 µM; recombinant CYP2C19, luciferin-H EGE luminescence; hits give high values; 0 = fully inhibited enzyme, 1 = untreated enzyme; 96,000 tested, under 10 active; AID 1025;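 active = activation factor of at least 2 at 5 µM in the primary screen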;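 also: 0 = wells with 2.5 mM tranylcypromine and 1 = vehicle-only wells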
Numbers without * were called inactive. Rows were chosen to be rich in hits. Some 27% of all compounds tested hit in one or more screens of this group.

Results for C#CCOc1c(Br)cc(/C=N/O)cc1OCC ?
CYP2C9 act: 0.3; CYP2C9 inh: 72*; Cav3 T inh: -0.54; Rev-RRE block: 8; CYP2C19 inhib: 47; CYP2C19 activ: 0.5

What do the screens show for `COc1ccc(OC)c(/C=N/NC(=O)CC2C(=O)NN=C2C)c1` (configuration not stated)?
CYP2C9 act: 1; CYP2C9 inh: -5; Cav3 T inh: -0.19; Rev-RRE block: 6; CYP2C19 inhib: -11; CYP2C19 activ: 1.1

What do the screens show for `COC(=O)C1=CNC=C(C(=O)OC)C1c1ccc(C(=O)OC)cc1`?
CYP2C9 act: 0; CYP2C9 inh: 95*; Cav3 T inh: -1.6; CYP2C19 inhib: 99*; CYP2C19 activ: 0

Results for O=C(Cn1cnc2ccccc2c1=O)c1cccs1 ?
CYP2C9 act: 0.6; CYP2C9 inh: 43; Cav3 T inh: 0.73; Rev-RRE block: 5; CYP2C19 inhib: 24; CYP2C19 activ: 0.8

How did Cc1cccc(NC(=O)CCOc2ccccc2)c1 do in these assays?
CYP2C9 act: 1.5; CYP2C9 inh: -47; Cav3 T inh: 0.053; Rev-RRE block: 4; CYP2C19 inhib: 49; CYP2C19 activ: 0.5

How did O=C(Nc1ccc(C(F)(F)F)cc1)C1CCCN1S(=O)(=O)c1cccc2cccnc12 (configuration not stated) do in these assays?
CYP2C9 act: 0.4; CYP2C9 inh: 57*; Cav3 T inh: -1.9; Rev-RRE block: 17; CYP2C19 inhib: 29; CYP2C19 activ: 0.7

Results for CC(C1CC1)N(C(=O)c1ccccc1O)c1ccccc1 (configuration not stated) ?
CYP2C9 act: 0.6; CYP2C9 inh: 41; Cav3 T inh: -0.12; CYP2C19 inhib: 80*; CYP2C19 activ: 0.2

What do the screens show for `COc1ccc2[nH]c(=O)c(CN(Cc3ccc4c(c3)OCO4)C(C)=O)cc2c1`?
CYP2C9 act: 1.2; CYP2C9 inh: -19; Cav3 T inh: -0.3; Rev-RRE block: 5; CYP2C19 inhib: 4; CYP2C19 activ: 1

What do the screens show for `COc1ccc(Nc2nnc(Cc3ccc(Cl)cc3)c(=O)[nH]2)c(OC)c1`?
CYP2C9 act: 0.4; CYP2C9 inh: 62*; Cav3 T inh: -2.2; CYP2C19 inhib: 39; CYP2C19 activ: 0.6

Results for Cc1ccc(C(=O)C(OC(=O)CNS(=O)(=O)c2ccccc2)c2ccccc2)cc1 (configuration not stated) ?
CYP2C9 act: 0.4; CYP2C9 inh: 55*; Cav3 T inh: -2.4; Rev-RRE block: 17; CYP2C19 inhib: 33; CYP2C19 activ: 0.7

What do the screens show for `O=c1ccc(/C=C/c2ccccc2)nn1Cc1ccc(Cl)cc1Cl`?
CYP2C9 act: 0.6; CYP2C9 inh: 42; Cav3 T inh: 0.58; Rev-RRE block: 14; CYP2C19 inhib: 27; CYP2C19 activ: 0.7

How did CCOc1cc(/C=C2\N=C(SCC)SC2=O)cc([N+](=O)[O-])c1OC(C)=O do in these assays?
CYP2C9 act: 0.3; CYP2C9 inh: 72*; Cav3 T inh: -0.012; Rev-RRE block: 2; CYP2C19 inhib: -8; CYP2C19 activ: 1.1

What do the screens show for `C=CCNCC(=O)NN=C(c1ccccc1)c1ccccc1`?
CYP2C9 act: 0.9; CYP2C9 inh: 9; Rev-RRE block: -3; CYP2C19 inhib: 20; CYP2C19 activ: 0.8

Results for CCC(C)c1c(O)nc(SCC(=O)Nc2ccccc2)[nH]c1=O (configuration not stated) ?
CYP2C9 act: 0.2; CYP2C9 inh: 76*; Cav3 T inh: -0.95; Rev-RRE block: 0; CYP2C19 inhib: 73*; CYP2C19 activ: 0.3

Results for Cn1c(-c2c(N)n(CCCc3ccccc3)c3nc4ccccc4nc23)nc2ccccc21 ?
CYP2C9 act: 0.5; CYP2C9 inh: 46; Cav3 T inh: -1.7; Rev-RRE block: 45*; CYP2C19 inhib: 36; CYP2C19 activ: 0.6

What do the screens show for `CC1(C)C(c2ccccc2)=NC(c2ccc(F)cc2)N1O` (configuration not stated)?
CYP2C9 act: 1; CYP2C9 inh: -4; Cav3 T inh: 0.52; Rev-RRE block: 4; CYP2C19 inhib: 39; CYP2C19 activ: 0.6

Results for Cc1nc(C(=O)N(C)C)nn1-c1ccc(Cl)cc1Cl ?
CYP2C9 act: 0.5; CYP2C9 inh: 48; Cav3 T inh: 0.61; Rev-RRE block: 3; CYP2C19 inhib: -2; CYP2C19 activ: 1

What do the screens show for `Cc1[nH]nc2c1/C(=N/O)CC(c1ccccc1)C2` (configuration not stated)?
CYP2C9 act: 0.6; CYP2C9 inh: 45; Cav3 T inh: 0.21; Rev-RRE block: 5; CYP2C19 inhib: 74*; CYP2C19 activ: 0.3

Results for O=C(NCCN1CCOCC1)Nc1ccccc1 ?
CYP2C9 act: 0.9; CYP2C9 inh: 14; Rev-RRE block: 13; CYP2C19 inhib: 2; CYP2C19 activ: 1

Results for CCOC(=O)c1sc(NC(=O)C(C)(C)C)cc1C ?
CYP2C9 act: 0.7; CYP2C9 inh: 31; Cav3 T inh: -0.56; Rev-RRE block: -2; CYP2C19 inhib: 26; CYP2C19 activ: 0.7

How did N/C(=N\OS(=O)(=O)c1ccc2ccccc2c1)c1ccncc1 do in these assays?
CYP2C9 act: 0.3; CYP2C9 inh: 68*; Cav3 T inh: 0.24; Rev-RRE block: -1; CYP2C19 inhib: 30; CYP2C19 activ: 0.7

What do the screens show for `CC1(c2nnc(-c3ccccc3)o2)CC(c2ccccc2)=NO1` (configuration not stated)?
Cav3 T inh: -1.4

Results for NC(=O)[C@@H]1CC2(CC(c3cccc(NC(=O)[C@H]4CCC(=O)N4)c3)=NO2)CN1C(=O)COc1ccc(Cl)cc1 (some centres not stated) ?
Cav3 T inh: -0.13

Results for Cn1c(=O)n(Cc2ccccc2)c(=O)c2c1nc1n2CCS1 ?
CYP2C9 act: 0.1; CYP2C9 inh: 85*; Cav3 T inh: 0.41; Rev-RRE block: 7; CYP2C19 inhib: 57*; CYP2C19 activ: 0.4

Results for CSc1nc(C)cc(C)c1S(=O)(=O)c1ccccc1C ?
CYP2C9 act: 2.9*; CYP2C9 inh: -190; Cav3 T inh: -6.5*; Rev-RRE block: 3; CYP2C19 inhib: 12; CYP2C19 activ: 0.9

How did COc1ccc(NC(=O)c2cc(S(=O)(=O)N3CCS(=O)(=O)CC3)ccc2Cl)cc1 do in these assays?
CYP2C9 act: 0.8; CYP2C9 inh: 21; Cav3 T inh: 0.52; Rev-RRE block: 0; CYP2C19 inhib: 2; CYP2C19 activ: 1

How did O=C(c1ccc(N2CN(C(=O)c3ccco3)c3nc4ccccc4nc32)cc1)N1CCOCC1 do in these assays?
CYP2C9 act: 0.9; CYP2C9 inh: 5; Cav3 T inh: 0.66; Rev-RRE block: -1; CYP2C19 inhib: 14; CYP2C19 activ: 0.9

Results for CCCCN(C)C(=O)C1CCN(Cc2ccc(OCc3ccccc3)cc2)CC1 ?
Cav3 T inh: -3.6*; Rev-RRE block: 7

Bioassay records: PubChem BioAssay, several laboratories
